Measured values as given in ChEMBL document CHEMBL5321217, “Identification of pyrrolo[3',4':3,4]cyclohepta[1,2-d][1,2]oxazoles as promising new candidates for the treatment of lymphomas” (Eur J Med Chem, 2023).
The source made the active and inactive calls. The rule behind the calls is not given here.

What was measured:
[1] = system: NCI-H522; assay: Antiproliferative activity against human NCI-H522 cells assessed as growth inhibition incubated for 72 hrs by MTT assay; format: functional
[2] = system: NCI-H23; assay: Antiproliferative activity against human NCI-H23 cells assessed as growth inhibition incubated for 72 hrs by MTT assay; format: functional
[3] = system: NCI-H226; assay: Antiproliferative activity against human NCI-H226 cells assessed as growth inhibition incubated for 72 hrs by MTT assay; format: functional
[4] = system: HOP-62; assay: Antiproliferative activity against human HOP-62 cells assessed as growth inhibition incubated for 72 hrs by MTT assay; format: functional
[5] = system: CCRF-CEM; assay: Antiproliferative activity against human CCRF-CEM cells assessed as growth inhibition incubated for 72 hrs by MTT assay; format: functional
[6] = system: HL-60(TB); assay: Antiproliferative activity against human HL-60(TB) cells assessed as growth inhibition incubated for 72 hrs by […]; format: functional
Summary of the method: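 NCI 60-cell-line panel screen. […] Compounds were dissolved in DMSO as 10 mM stocks, and DMSO in the assays stayed at or below 0.1%.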

[7] = system: MOLT-4; assay: Antiproliferative activity against human MOLT-4 cells assessed as growth inhibition incubated for 72 hrs by MTT assay; format: functional
[8] = system: RPMI-8226; assay: Antiproliferative activity against human RPMI-8226 cells assessed as growth inhibition incubated for 72 hrs by MTT assay; format: functional
[9] = system: A549; assay: Antiproliferative activity against human A549 cells assessed as growth inhibition incubated for 72 hrs by MTT assay; format: functional
[10] = system: EKVX; assay: Antiproliferative activity against human EKVX cells assessed as growth inhibition incubated for 72 hrs by MTT assay; format: functional
[11] = system: COLO 205; assay: Antiproliferative activity against human COLO 205 cells assessed as growth inhibition incubated for 72 hrs by MTT assay; format: functional
[12] = system: HCT-116; assay: Antiproliferative activity against human HCT-116 cells assessed as growth inhibition incubated for 72 hrs by MTT assay; format: functional
[13] = system: HT-29; assay: Antiproliferative activity against human HT-29 cells assessed as growth inhibition incubated for 72 hrs by MTT assay; format: functional
[14] = system: SF-295; assay: Antiproliferative activity against human SF-295 cells assessed as growth inhibition incubated for 72 hrs by MTT assay; format: functional
[15] = system: SNB-19; assay: Antiproliferative activity against human SNB-19 cells assessed as growth inhibition incubated for 72 hrs by MTT assay; format: functional
[16] = system: SNB-75; assay: Antiproliferative activity against human SNB-75 cells assessed as growth inhibition incubated for 72 hrs by MTT assay; format: functional
[17] = system: M14; assay: Antiproliferative activity against human M14 cells assessed as growth inhibition incubated for 72 hrs by MTT assay; format: functional
[18] = system: MDA-MB-435; assay: Antiproliferative activity against human MDA-MB-435 cells assessed as growth inhibition incubated for 72 hrs by MTT assay; format: functional
[19] = system: SK-MEL-5; assay: Antiproliferative activity against human SK-MEL-5 cells assessed as growth inhibition incubated for 72 hrs by MTT assay; format: functional
[20] = system: OVCAR-5; assay: Antiproliferative activity against human OVCAR-5 cells assessed as growth inhibition incubated for 72 hrs by MTT assay; format: functional
[21] = system: A498; assay: Antiproliferative activity against human A498 cells assessed as growth inhibition incubated for 72 hrs by MTT assay; format: functional
[22] = system: ACHN; assay: Antiproliferative activity against human ACHN cells assessed as growth inhibition incubated for 72 hrs by MTT assay; format: functional
[23] = system: RXF 393; assay: Antiproliferative activity against human RXF 393 cells assessed as growth inhibition incubated for 72 hrs by MTT assay; format: functional
[24] = system: T47D; assay: Antiproliferative activity against human T47D cells assessed as growth inhibition incubated for 72 hrs by MTT assay; format: functional
[25] = system: MDA-MB-468; assay: Antiproliferative activity against human MDA-MB-468 cells assessed as growth inhibition incubated for 72 hrs by MTT assay; format: functional
[26] = Antiproliferative activity against human HBL1 cells assessed as cell growth inhibition measured after 72 hrs by MTT assay; format: functional, cell-based; settings: HBL1, 72 h
Summary of the method: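 Lymphoma cells in RPMI-1640 with 20% FBS, seeded at 5,000–10,000 cells/well depending on doubling time. Exposed for 72 h at 37 °C, 5% CO2 to a 1:2 serial dilution from 0 to 10 μM (DMSO ≤0.1%). MTT from a 5 mg/mL stock was added for 4 h, cells were lysed with 25% SDS, and A570 was read against medium-only blanks. IC50 from triplicate assays.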

[27] = system: SU-DHL10; assay: Antiproliferative activity against human SU-DHL-10 cells assessed as cell growth inhibition measured after 72 hrs by MTT assay; format: functional, cell-based; settings: SU-DHL10, 72 h
Summary of the method: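 Lymphoma cells grown in RPMI-1640 with 20% FBS, seeded at 5,000–10,000 cells/well by doubling time. Doses 0–10 μM, 1:2 serial dilution, DMSO ≤0.1%, 72 h at 37 °C, 5% CO2. MTT (5 mg/mL stock) added for 4 h, SDS lysis, A570 read against medium-only blanks. IC50 from triplicate assays.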

[28] = Cytotoxicity against resting human PBL cells assessed as inhibition of cell growth measured after 72 hrs by MTT assay; format: toxicity, cell-based; settings: resting human peripheral blood lymphocytes (PBL)
[29] = Cytotoxicity against PHA-induced human PBL cells assessed as inhibition of cell growth measured after 72 hrs by MTT assay; format: toxicity, cell-based; settings: PHA-induced human peripheral blood lymphocytes (PBL)
[30] = system: CCRF-CEM; assay: Induction of apoptosis in human CCRF-CEM cells assessed as increase in apoptotic cells incubated for 48 hrs by annexin V-FITC and PI staining based flow cytometric analysis; format: functional, cell-based; settings: dose 1-5 µM
Summary of the method: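 Cells exposed to several concentrations for 48 h, then stained with annexin V-FITC and PI and read by flow cytometry (FL1/FL3). Apoptotic cells = annexin V-positive plus annexin V/PI double-positive. Mean of three independent experiments.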

[31] = system: VL51; assay: Induction of mitochondrial membrane potential depolarization in human VL51 cells at 0.5 to 1 uM measured after 24 hrs by JC-1 fluorescent dye based flow cytometry analysis; format: functional, cell-based; settings: dose 0.5-1 µM
Summary of the method: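 VL51 cells treated 24 h at 0.5 and 1.0 μM, labelled with JC-1, analysed by flow cytometry in FL1 and FL2 channels.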

[32] = system: A549; assay: Induction of cell cycle arrest in human A549 cells assessed as accumulation of cells at G2/M phase at 1 uM incubated for 24 hrs by PI staining based flow cytometry analysis; format: functional
Summary of the method: (§1)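 Seeding in 6-well plates, 2 mL medium: A549 5×10^4, CCRF-CEM 2.5×10^5, VL51 2.0×10^5. 24 h treatment, A549 detached with trypsin-EDTA. Cells fixed in 70% ice-cold ethanol, PI-labelled, analysed by flow cytometry. Mean of two independent experiments.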

[33] = system: CCRF-CEM; assay: Induction of cell cycle arrest in human CCRF-CEM cells assessed as accumulation of cells at G2/M phase at 1 uM incubated for 24 hrs by PI staining based flow cytometry analysis; format: functional; summary of the method: as §1
[34] = system: VL51; assay: Antiproliferative activity against human VL51 cells assessed as reduction in cell proliferation at 1 uM measured after 72 hrs by MTT assay relative to control; format: functional; design: scale not given: the % may be the effect or the level left
Summary of the method: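 Single-dose 1 μM screen in lymphoma cells (RPMI-1640, 20% FBS; 5,000–10,000 cells/well), 72 h at 37 °C, 5% CO2, DMSO ≤0.1%. MTT for 4 h, SDS lysis, absorbance at 570 nm. Proliferation expressed as percent of untreated control.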

Row | Structure (SMILES) | GI50 [1] [nM] | GI50 [2] [nM] | GI50 [3] [nM] | GI50 [4] [nM] | GI50 [5] [nM] | GI50 [6] [nM] | GI50 [7] [nM] | GI50 [8] [nM] | GI50 [9] [nM] | GI50 [10] [nM] | GI50 [11] [nM] | GI50 [12] [nM] | GI50 [13] [nM] | GI50 [14] [nM] | GI50 [15] [nM] | GI50 [16] [nM] | GI50 [17] [nM] | GI50 [18] [nM] | GI50 [19] [nM] | GI50 [20] [nM] | also measured
1 | COc1ccc(Cn2cc3c(c2-c2cc(OC)c(OC)c(OC)c2)CCCc2cnoc2-3)cc1 | 980 | 2620 | 1990 | 2220 | 410 | 350 | 800 | 1560 | 2340 | 3000 | 1450 | 390 | 1130 | 510 | 1530 | 870 | 390 | 230 | 2000 | 3720 | GI50 [21]: 690 nM; GI50 [22]: 900 nM; GI50 [23]: 660 nM; GI50 [24]: 1850 nM; GI50 [25]: 560 nM; IC50 [26]: 1000 nM; IC50 [27]: 1800 nM; IC50 at 72 h [28]: > 10000 nM; IC50 at 72 h [29]: > 10000 nM; Activity [30]: Dose-Dependent Effect; Activity [31]: Active; Activity [32]: Active; Activity [33]: Active; Activity [34]: >50%
2 | COc1ccc(Cn2cc3c(c2-c2cc(OC)c(OC)c(OC)c2)CCCc2cnoc2-3)cc1N | 260 | 1340 | 2540 | 690 | 440 | 300 | 650 | 610 | 950 | 2670 | 380 | 400 | 420 | 500 | 810 | 380 | 480 | 240 | 1130 | 1440 | GI50 [21]: 360 nM; GI50 [22]: 690 nM; GI50 [23]: 450 nM; GI50 [24]: 390 nM; GI50 [25]: 650 nM; IC50 [26]: 500 nM; IC50 [27]: 500 nM; IC50 at 72 h [28]: > 10000 nM; IC50 at 72 h [29]: > 10000 nM; Activity [30]: Dose-Dependent Effect; Activity [31]: Active; Activity [32]: Active; Activity [33]: Active; Activity [34]: >50%
